Each structure is given as a SMILES string. Calls of active or inactive are those of the source. The rule behind the calls is not given here. A value given as a limit tells only on which side of the number the result lay.

Consider six compounds from ChEMBL document CHEMBL4024772, “Aniline-Based Inhibitors of Influenza H1N1 Virus Acting on Hemagglutinin-Mediated Fusion” (J Med Chem, 2018).

Data set [1] in a line: Inhibition of Influenza A virus (A/Puerto Rico/8/34(H1N1)) neuraminidase using fetuin as substrate. Also noted: species or system Influenza A virus (A/Puerto Rico/8/1934(H1N1)).
In data set [2] the test system is Influenza A virus (A/X-31(H3N2)). Briefly: Inhibition of HeLa cell expressing Influenza A virus (A/X-31(H3N2)) hemagglutinin H3-mediated polykaryon formation preincubated for 15 mins followed by 5 mins of exposure to compound diluted in acidified PBS-CM of pH 5 and subsequent incubation with medium containing 10% fetal calf serum for 3 hrs by Giemsa staining-based inverted microscopy. The method in brief:
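Polykaryon assay with cells transfected with H3 HA (A/X31). Cells were preincubated with compound, exposed to low pH to induce cell–cell fusion, then kept in medium 3 h. Polykaryons were counted microscopically relative to the no-compound control.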

Another data set relates to Influenza B virus. Briefly: Antiviral activity against Influenza B virus (B/Hong Kong/05/1972) infected in MDCK cells assessed as inhibition of virus-induced cytopathicity at 100 uM after 72 hrs. In kind it is functional, cell-based. The method in brief: (§1)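 MDCK cells infected with influenza virus; viral cytopathic effect scored microscopically at 3 days post infection and confirmed by colorimetric formazan-based MTS viability assay. EC50 is the concentration giving 50% inhibition of viral cytopathicity. For A/HK/7/87 (H3N2) and B/HongKong/5/1972, the highest tested concentration was 100 μM.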

Data set [3] in a line: Antiviral activity against Influenza A virus (A/Virginia/ATCC3/2009(H1N1)) infected in MDCK cells assessed as inhibition of virus-induced cytopathicity after 72 hrs by microscopic method. The format is functional, cell-based, Influenza A virus (A/Virginia/03/2009(H1N1)). The method in brief:
as §1
(Damage to the host cells serves as the signal in cytopathic effect assays.)

The subject of data set [4] is Influenza A virus. Briefly: Antiviral activity against Influenza A virus (A/Puerto Rico/8/34(H1N1)) infected in MDCK cells assessed as inhibition of virus-induced cytopathicity after 72 hrs by microscopic method. The format is functional, cell-based. Particulars: A/Puerto Rico/8/1934(H1N1). The procedure, abridged:
as §1

The subject of data set [5] is Influenza A virus (A/Puerto Rico/8/1934(H1N1)). Briefly: Inhibition of HeLa cell expressing Influenza A virus (A/Puerto Rico/8/34(H1N1)) hemagglutinin H1-mediated polykaryon formation at 100 uM preincubated for 15 mins followed by 5 mins of exposure to compound diluted in acidified PBS-CM of pH 5.2 and subsequent incubation with medium containing 10% fetal calf serum for 3 hrs by Giemsa staining-based inverted microscopy relative to control. The method in brief:
(§2)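 HA-transfected cells preincubated with compound, briefly exposed to pH 5.2 to trigger fusion, then kept in medium 3 h for polykaryon formation. Polykaryons were counted in microscopic fields. EC50 is the concentration giving 50% of the polykaryon number of the no-compound control (mean ± SEM, n = 3). Single-concentration tests used 100 μM.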

Data set [6] concerns Influenza A virus. Put plainly: Antiviral activity against Influenza A virus (A/Puerto Rico/8/34(H1N1)) infected in MDCK cells assessed as inhibition of virus-induced cytopathicity after 72 hrs by MTS assay. The format is functional, cell-based. Particulars: A/Puerto Rico/8/1934(H1N1). The method in brief: as §1
Data set [7] is described as follows: Cytotoxicity against MDCK cells assessed as decrease in cell viability after 72 hrs by MTS assay. The format is cell-based, Canis lupus familiaris. To be noted: dog. The procedure, abridged:
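Uninfected MDCK cells exposed to compound alongside the antiviral assay. Viability was read by colorimetric formazan-based MTS assay, and CC50 is the concentration giving 50% cytotoxicity.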
(Tetrazolium dyes change colour on reduction, which living cells bring about.)

Data set [8] can be described thus: Inhibition of HeLa cell expressing Influenza A virus (A/duck/Hunan/795/2002(H5N1)) hemagglutinin H5-mediated polykaryon formation preincubated for 15 mins followed by 5 mins of exposure to compound diluted in acidified PBS-CM of pH 5.2 and subsequent incubation with medium containing 10% fetal calf serum for 3 hrs by Giemsa staining-based inverted microscopy. The method in brief:
as §2

A short description of data set [9]: Antiviral activity against Influenza A virus (A/Virginia/ATCC3/2009(H1N1)) infected in MDCK cells assessed as inhibition of virus-induced cytopathicity after 72 hrs by MTS assay. The format is functional, cell-based, Influenza A virus (A/Virginia/03/2009(H1N1)). The method in brief:
as §1

Data set [10] concerns Influenza A virus (A/Hong Kong/7/1987(H3N2)). Briefly: Antiviral activity against Influenza A virus (A/Hong Kong/7/1987(H3N2)) infected in MDCK cells assessed as inhibition of virus-induced cytopathicity at 100 uM after 72 hrs. In kind it is functional, cell-based. The method in brief: as §1
Data set [11] in a line: Cytotoxicity against MDCK cells assessed as effect on cell morphology after 72 hrs by microscopic method. The format is cell-based, Canis lupus familiaris. To be noted: dog. The procedure, abridged:
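MDCK cells examined microscopically alongside the antiviral assay. MCC is the minimum compound concentration causing a microscopically detectable alteration of normal cell morphology.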

For data set [12], the system named is Influenza A virus. Put plainly: Binding affinity to recombinant Influenza A virus polyhistidine-tagged hemagglutinin H5 expressed in baculovirus infected insect Sf9 cells at 100 uM by STD NMR method. The method in brief:
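Saturation-transfer difference NMR with 100 μM compound and 1 μM recombinant H5 HA in 20 mM phosphate pH 7.5, 150 mM NaCl, 100% 2H2O, at 25 °C on a 900 MHz spectrometer with cryoprobe. Relative STD signals were derived per proton.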

Data set [13] concerns Influenza A virus (A/duck/Hunan/795/2002(H5N1)). Briefly: Inhibition of HeLa cell expressing Influenza A virus (A/duck/Hunan/795/2002(H5N1)) hemagglutinin H5-mediated polykaryon formation at 100 uM preincubated for 15 mins followed by 5 mins of exposure to compound diluted in acidified PBS-CM of pH 5.2 and subsequent incubation with medium containing 10% fetal calf serum for 3 hrs by Giemsa staining-based inverted microscopy relative to control. The procedure, abridged:
as §2

A short description of data set [14]: Inhibition of HeLa cell expressing Influenza A virus (A/Puerto Rico/8/34(H1N1)) hemagglutinin H1-mediated polykaryon formation preincubated for 15 mins followed by 5 mins of exposure to compound diluted in acidified PBS-CM of pH 5.2 and subsequent incubation with medium containing 10% fetal calf serum for 3 hrs by Giemsa staining-based inverted microscopy. Details: species or system Influenza A virus (A/Puerto Rico/8/1934(H1N1)). The method in brief:
as §2

The subject of data set [15] is Vesicular stomatitis virus. Put plainly: Antiviral activity against Vesicular stomatitis virus assessed as inhibition of virus-induced cytopathicity after 3 to 6 days by cell-based microscopic method. The format is functional.
The test system of the next data set is Human respirovirus 3. Briefly: Antiviral activity against Parainfluenza virus 3 infected in African green monkey Vero cells assessed as inhibition of virus-induced cytopathicity after 3 to 6 days by microscopic method. The format is functional. Particulars: Human respirovirus 3, Vero.
A further data set relates to Coxsackievirus B4. Put plainly: Antiviral activity against Coxsackievirus B4 infected in African green monkey Vero cells assessed as inhibition of virus-induced cytopathicity after 3 to 6 days by microscopic method. Particulars: Enterovirus B. The format is functional.

Broadly, the IC50 is the concentration at which inhibition is half-maximal. By inhibition is commonly meant the drop in the measured response relative to a control, in per cent. In general, EC50 refers to the concentration that produces a half-maximal response. For orientation: CC50 means the concentration giving 50% cytotoxicity. In data set [1], `CC(C)c1ccccc1NCCN1CCCCC1` came in with an IC50 of more than 100 µM. Also, the inhibition result (in [2]; with Influenza B virus; in data set [10]) was “inactive” each time. Also, the concentration giving a half-maximal response (EC50) in [3] was found to be 1700 nM; in the data set on Influenza A virus [4], 4.6 µM; in the data set with Influenza A virus [6], 5.5 µM; in [8] it was 39.6 µM; in data set [9], 1500 nM; in data set [14], 10.1 µM. Besides, the inhibition in data set [5] and in data set [13] was 100% throughout. In addition, the half-maximal cytotoxic concentration (CC50) at 72 h in data set [7] was more than 100 µM. The MCC at 72 h in [11] turned out to be 100 µM. Also, in the data set with Influenza A virus [12], the result was Active.

`CC(C)c1ccccc1OCCN1CCCCCC1`: the EC50 in [15] was 45 µM; in data set [3], 2600 nM; in the data set with Influenza A virus [4], more than 100 µM; in the data set with Influenza A virus [6], more than 100 µM; in data set [9] it was 2000 nM. Also, the inhibition entry (in the data set with Influenza B virus; in [10]) was “inactive” in each case. Moreover, the CC50 at 72 h in data set [7] was determined as 26 µM. Besides, the MCC at 72 h in data set [11] stood at 20 µM.

As for `FC(F)(F)c1ccccc1NCC12CC3CC(CC(C3)C1)C2`, the EC50 with Human respirovirus 3 is 9 µM.

In data set [1], `CCc1ccccc1OCCN1CCCCCC1` had an IC50 of 100 µM. For the same compound, the inhibition entry (in [2]; in the data set with Influenza B virus; in [10]) was “inactive” throughout. Also, the 50% effective concentration (EC50) in data set [3] was 4000 nM; with Influenza A virus [4], more than 100 µM; in the data set on Influenza A virus [6], more than 100 µM; in data set [8], 16.7 µM; in [9], less than 800 nM; in data set [14], 9.6 µM. For the same compound, the inhibition in data set [5] and in data set [13] was 100% in each case. In data set [7], the CC50 at 72 h came to 11 µM. Moreover, the MCC at 72 h in data set [11] came to 20 µM.

`CC(C)c1ccccc1NCCN1CCCCCC1`: the inhibition result (in the data set with Influenza B virus; in data set [10]) was “inactive” each time. Further, the concentration for a half-maximal effect (EC50) came out at 1600 nM in data set [3], 8.4 µM in the data set on Influenza A virus [4], 8.9 µM with Influenza A virus [6] and 1300 nM in data set [9]. The CC50 at 72 h in data set [7] is 52 µM. Moreover, the MCC at 72 h in [11] was 100 µM. The outcome in the data set on Influenza A virus [12] was Active.

With `c1ccc(COc2ccc(NCC34CC5CC(CC(C5)C3)C4)cc2)cc1`, in the data set on Coxsackievirus B4, the EC50 was 8.9 µM.
